Common to all, as to assay type: functional
In assay [1] the test system is Helicobacter pylori. The assay is described as follows: Antibacterial activity against Helicobacter pylori ATCC 700392. The procedure, abridged:
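Agar dilution per CLSI. Wild-type H. pylori ATCC 700392 (CB1531). Drugs prepared from 100× stocks as 2-fold dilutions in Mueller–Hinton agar with aged (≥2 weeks) sheep blood (5% v/v). Combinations were at 1:1 molar ratio. MIC read after 5 days at 35 °C under microaerobic atmosphere from a campylobacter gas-generating system.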

Assay [2] relates to Clostridioides difficile. Description: Antibacterial activity against Clostridioides difficile ATCC 9689.
Assay [3] has as its system Staphylococcus aureus. The assay is described as follows: Antibacterial activity against Staphylococcus aureus ATCC 29213.
The test system of assay [4] is Helicobacter pylori. The assay is described as follows: Antibacterial activity against rifampicin resistant Helicobacter pylori harboring rpoBL525I/D530N mutant.
Assay [5] concerns Clostridioides difficile. Description: Antibacterial activity against rifampicin-resistant Clostridioides difficile harboring rpoBQ489K mutant.
Assay [6] deals with Clostridioides difficile. Description: Antibacterial activity against Clostridioides difficile BAA 1382.
Assay [7] concerns Helicobacter pylori. The assay is described as follows: Antibacterial activity against Helicobacter pylori infected in C57/BL6 mouse assessed as bacterial load in stomach at 1 mg/kg administered twice daily via oral gavage starting from 7 days post inoculation and administered for 7 days in presence of 10 mg/kg clarithromycin and 20 mg/kg amoxicillin (reference value: 5.25 log10CFU). Particulars: time 7 day.

In brackets after ≈: the same amount, converted by molar mass. Some results are limits rather than exact numbers.

MIC and Activity data for 20 molecules are collected here from ChEMBL document CHEMBL5131497, “Design, Synthesis, and Characterization of TNP-2198, a Dual-Targeted Rifamycin-Nitroimidazole Conjugate with Potent Activity against Microaerophilic and Anaerobic Bacterial Pathogens” (J Med Chem, 2022).

`C[C@]1(COc2ccc(N3CCC(Oc4ccc(OC(F)(F)F)cc4)CC3)cc2)Cn2cc([N+](=O)[O-])nc2O1`: the values for the MIC in assay [1], in assay [2] and in assay [3] were 2 µg/mL (≈ 3.74 µM), > 16 µg/mL and > 32 µg/mL, respectively.

With `CO[C@H]1/C=C/O[C@@]2(C)Oc3c(C)c(O)c4c(=O)c(c5oc6cc(N7CCN(CCn8c([N+](=O)[O-])cnc8C)CC7)cc(O)c6nc-5c4c3C2=O)NC(=O)/C(C)=C\C=C\[C@H](C)[C@H](O)[C@@H](C)[C@@H](O)[C@@H](C)[C@H](OC(C)=O)[C@@H]1C`, the MIC in assay [1] was 0.004 µg/mL (≈ 0.00385 µM); in assay [2], 0.002 µg/mL (≈ 0.00193 µM); in assay [4], 0.5 µg/mL (≈ 0.482 µM); in assay [5], 2 µg/mL (≈ 1.93 µM); in assay [3] it was < 0.03 µg/mL; in assay [6], 0.001 µg/mL (≈ 0.000963 µM).

As for `CO[C@H]1/C=C/O[C@@]2(C)Oc3c(C)c(O)c4c(O)c(c(/C=N/N5CCN(CCn6c([N+](=O)[O-])cnc6C)CC5)c(O)c4c3C2=O)NC(=O)/C(C)=C\C=C\[C@H](C)[C@H](O)[C@@H](C)[C@@H](O)[C@@H](C)[C@H](OC(C)=O)[C@@H]1C`, the MIC in assay [1] worked out at 0.25 µg/mL (≈ 0.26 µM); in assay [2], 0.002 µg/mL (≈ 0.00208 µM); in assay [4] it was 2 µg/mL (≈ 2.08 µM); in assay [5] it was 2 µg/mL (≈ 2.08 µM); in assay [3], 0.03 µg/mL (≈ 0.0312 µM); in assay [6] it was 0.0005 µg/mL (≈ 0.00052 µM).

In the case of `CO[C@H]1/C=C/O[C@@]2(C)Oc3c(C)c(O)c4c(O)c(c(N5CCN(CC6(C)Cn7cc([N+](=O)[O-])nc7O6)CC5)c(O)c4c3C2=O)NC(=O)/C(C)=C\C=C\[C@H](C)[C@H](O)[C@@H](C)[C@@H](O)[C@@H](C)[C@H](OC(C)=O)[C@@H]1C` (stereo partly specified), the MIC in assay [1] amounted to 0.25 µg/mL (≈ 0.26 µM); in assay [2], 0.001 µg/mL (≈ 0.00104 µM); in assay [3] it was 0.008 µg/mL (≈ 0.00831 µM).

For `CO[C@H]1/C=C/O[C@@]2(C)Oc3c(C)c(O)c4c(=O)c(c5oc6cc(N7CCN(c8ccc(OCC9(C)Cn%10cc([N+](=O)[O-])nc%10O9)cc8)CC7)cc(O)c6nc-5c4c3C2=O)NC(=O)/C(C)=C\C=C\[C@H](C)[C@H](O)[C@@H](C)[C@@H](O)[C@@H](C)[C@H](OC(C)=O)[C@@H]1C` (stereo partly specified), the MIC in assay [1] is 0.06 µg/mL (≈ 0.0518 µM); in assay [2] it was 0.03 µg/mL (≈ 0.0259 µM); in assay [3] it was < 0.008 µg/mL.

In the case of `CO[C@H]1/C=C/O[C@@]2(C)Oc3c(C)c(O)c4c(O)c(c(N5CCN(Cc6ccc(OCC7Cn8cc([N+](=O)[O-])nc8O7)cc6)CC5)c(O)c4c3C2=O)NC(=O)/C(C)=C\C=C\[C@H](C)[C@H](O)[C@@H](C)[C@@H](O)[C@@H](C)[C@H](OC(C)=O)[C@@H]1C` (stereo partly specified), the results for the MIC in assay [1] and in assay [3] were 0.25 µg/mL (≈ 0.237 µM) and < 0.004 µg/mL, respectively.

On to `CO[C@H]1/C=C/O[C@@]2(C)Oc3c(C)c(O)c4c(O)c(c(N5CCN(CCn6c([N+](=O)[O-])cnc6C)CC5)c(O)c4c3C2=O)NC(=O)/C(C)=C\C=C\[C@H](C)[C@H](O)[C@@H](C)[C@@H](O)[C@@H](C)[C@H](OC(C)=O)[C@@H]1C`, for which the MIC in assay [1] is 0.06 µg/mL (≈ 0.0642 µM); in assay [2], 0.00025 µg/mL (≈ 0.000267 µM); in assay [3], < 0.015 µg/mL; in assay [6], 0.00025 µg/mL (≈ 0.000267 µM).

With `CO[C@H]1/C=C/O[C@@]2(C)Oc3c(C)c(O)c4c(c3C2=O)C2=NC3(CCN(CC5Cn6cc([N+](=O)[O-])nc6O5)CC3)NC2=C(NC(=O)/C(C)=C\C=C\[C@H](C)[C@H](O)[C@@H](C)[C@@H](O)[C@@H](C)[C@H](OC(C)=O)[C@@H]1C)C4=O` (stereo partly specified), the MIC in assay [1] is 0.06 µg/mL (≈ 0.0626 µM); in assay [3] it was 0.015 µg/mL (≈ 0.0157 µM).

Take `CO[C@H]1/C=C/O[C@@]2(C)Oc3c(C)c(O)c4c(O)c(c5c(nc6ccc(CCC(=O)N7CCN(CCn8c([N+](=O)[O-])cnc8C)CC7)cn65)c4c3C2=O)NC(=O)/C(C)=C\C=C\[C@H](C)[C@H](O)[C@@H](C)[C@@H](O)[C@@H](C)[C@H](OC(C)=O)[C@@H]1C`: the MIC in assay [1] is 1 µg/mL (≈ 0.939 µM); in assay [2] it was 0.004 µg/mL (≈ 0.00376 µM); in assay [4] it was > 8 µg/mL; in assay [5], 4 µg/mL (≈ 3.76 µM); in assay [6] it was 0.004 µg/mL (≈ 0.00376 µM).

In the case of `CO[C@H]1/C=C/O[C@@]2(C)Oc3c(C)c(O)c4c(O)c(c(N5CCN(Cc6ccc(CO[C@@H]7COc8nc([N+](=O)[O-])cn8C7)cc6)CC5)c(O)c4c3C2=O)NC(=O)/C(C)=C\C=C\[C@H](C)[C@H](O)[C@@H](C)[C@@H](O)[C@@H](C)[C@H](OC(C)=O)[C@@H]1C`, the results for the MIC in assay [1], in assay [2] and in assay [3] were 0.5 µg/mL (≈ 0.468 µM), 0.008 µg/mL (≈ 0.00748 µM) and < 0.008 µg/mL, respectively.

With `CO[C@H]1/C=C/O[C@@]2(C)Oc3c(C)c(O)c4c(O)c(c(N5CCN(C(=O)CO[C@@H]6COc7nc([N+](=O)[O-])cn7C6)CC5)c(O)c4c3C2=O)NC(=O)/C(C)=C\C=C\[C@H](C)[C@H](O)[C@@H](C)[C@@H](O)[C@@H](C)[C@H](OC(C)=O)[C@@H]1C`, the results for the MIC in assay [1] and in assay [3] were 4 µg/mL (≈ 3.97 µM) and 2 µg/mL (≈ 1.99 µM), respectively.

With `CO[C@H]1/C=C/O[C@@]2(C)Oc3c(C)c(O)c4c(c3C2=O)C2=NC3(CCN(CC(=O)Nc5ncc([N+](=O)[O-])s5)CC3)NC2=C(NC(=O)/C(C)=C\C=C\[C@H](C)[C@H](O)[C@@H](C)[C@@H](O)[C@@H](C)[C@H](OC(C)=O)[C@@H]1C)C4=O`, the MIC in assay [1] was determined as 0.004 µg/mL (≈ 0.0041 µM); in assay [2], 0.001 µg/mL (≈ 0.00102 µM).

For `CO[C@H]1/C=C/O[C@@]2(C)Oc3c(C)c(O)c4c(c3C2=O)C2=NC3(CCN(CC5(C)Cn6cc([N+](=O)[O-])nc6O5)CC3)NC2=C(NC(=O)/C(C)=C\C=C\[C@H](C)[C@H](O)[C@@H](C)[C@@H](O)[C@@H](C)[C@H](OC(C)=O)[C@@H]1C)C4=O` (stereo partly specified), the MIC in assay [1] and in assay [3] was 0.03 µg/mL (≈ 0.0309 µM) throughout.

For `CO[C@H]1/C=C/O[C@@]2(C)Oc3c(C)c(O)c4c(O)c(c(N5CCN(c6ccc(OCC7(C)Cn8cc([N+](=O)[O-])nc8O7)cc6)CC5)c(O)c4c3C2=O)NC(=O)/C(C)=C\C=C\[C@H](C)[C@H](O)[C@@H](C)[C@@H](O)[C@@H](C)[C@H](OC(C)=O)[C@@H]1C` (stereo partly specified), the MIC amounted to 1 µg/mL (≈ 0.948 µM) in assay [1], 0.03 µg/mL (≈ 0.0284 µM) in assay [2] and 0.015 µg/mL (≈ 0.0142 µM) in assay [3].

In the case of `CO[C@H]1/C=C/O[C@@]2(C)Oc3c(C)c(O)c4c(O)c(c(N5CCN(C(=O)c6ccc(OCC7(C)Cn8cc([N+](=O)[O-])nc8O7)cc6)CC5)c(O)c4c3C2=O)NC(=O)/C(C)=C\C=C\[C@H](C)[C@H](O)[C@@H](C)[C@@H](O)[C@@H](C)[C@H](OC(C)=O)[C@@H]1C` (stereo partly specified), the MIC in assay [1] was found to be 4 µg/mL (≈ 3.69 µM); in assay [3], 0.25 µg/mL (≈ 0.231 µM).

As for `CO[C@H]1/C=C/O[C@@]2(C)Oc3c(C)c(O)c4c(c3C2=O)C2=NC3(CCN(Cc5ccc(CO[C@@H]6COc7nc([N+](=O)[O-])cn7C6)cc5)CC3)NC2=C(NC(=O)/C(C)=C\C=C\[C@H](C)[C@H](O)[C@@H](C)[C@@H](O)[C@@H](C)[C@H](OC(C)=O)[C@@H]1C)C4=O`, the MIC in assay [1] came to 0.03 µg/mL (≈ 0.0278 µM); in assay [2], 0.001 µg/mL (≈ 0.000927 µM); in assay [3], 0.03 µg/mL (≈ 0.0278 µM).

`COc1ccc2[nH]c([S+]([O-])Cc3ncc(C)c(OC)c3C)nc2c1` (stereo unspecified) [OMEPRAZOLE]: the Activity in assay [7] stood at 1.7 log10CFU.

On to `O=[N+]([O-])c1cn2c(n1)OC[C@@H](OCc1ccc(OC(F)(F)F)cc1)C2` [PRETOMANID], for which the MIC in assay [1] is 2 µg/mL (≈ 5.57 µM); in assay [2] it was 16 µg/mL (≈ 44.5 µM); in assay [3], > 32 µg/mL.

Take `CO[C@H]1/C=C/O[C@@]2(C)Oc3c(C)c(O)c4c(=O)c(c5oc6cc(N7CCN(CC(C)C)CC7)cc(O)c6nc-5c4c3C2=O)NC(=O)/C(C)=C\C=C\[C@H](C)[C@H](O)[C@@H](C)[C@@H](O)[C@@H](C)[C@H](OC(C)=O)[C@@H]1C` [RIFALAZIL]: the figures for the MIC in assay [1], in assay [2] and in assay [3] were 0.002 µg/mL (≈ 0.00213 µM), 0.001 µg/mL (≈ 0.00106 µM) and 0.004 µg/mL (≈ 0.00425 µM), respectively.

Turning to `CO[C@H]1/C=C/O[C@@]2(C)Oc3c(C)c(O)c4c(O)c(c5c(nc6cc(C)ccn65)c4c3C2=O)NC(=O)/C(C)=C\C=C\[C@H](C)[C@H](O)[C@@H](C)[C@@H](O)[C@@H](C)[C@H](OC(C)=O)[C@@H]1C` [RIFAXIMIN], the MIC in assay [1] was determined as 1 µg/mL (≈ 1.27 µM); in assay [2] it was 0.004 µg/mL (≈ 0.00509 µM); in assay [3], 0.06 µg/mL (≈ 0.0763 µM).
